Tests used:
Format in all cases: functional, cell-based
[1] = target: Insulin receptor (Homo sapiens) (UniProt P06213); assay: Increase in insulin-induced IRbeta phosphorylation in human HepG2 cells after 1 hr at 20 nM
Summary of the method: (§1)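 HepG2 (MEM, 2 mM L-glutamine, 1 mM pyruvate, 10% FBS, 5% CO2) grown to 60-80% confluence, serum-starved 5 h, exposed 1 h to prodrug (0, 5, 20, 100 nM), then 100 nM insulin or none for 5 min. Lysates run on SDS-PAGE, blotted with anti-phospho-IRβ (pY1162/1163) and anti-phospho-ERK1/2, β-actin loading control; bands quantified densitometrically as fold over insulin-only.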

[2] = target: Insulin receptor (Homo sapiens) (UniProt P06213); assay: Increase in insulin-induced ERK phosphorylation in human HepG2 cells after 1 hr at 20 nM; summary of the method: as §1
[3] = target: Insulin receptor (Homo sapiens) (UniProt P06213); assay: Increase in insulin-induced IRbeta phosphorylation in human HepG2 cells after 1 hr at 100 nM; summary of the method: as §1
[4] = target: Insulin receptor (Homo sapiens) (UniProt P06213); assay: Increase in insulin-induced ERK phosphorylation in human HepG2 cells after 1 hr at 100 nM; summary of the method: as §1
[5] = target: Insulin receptor (Homo sapiens) (UniProt P06213); assay: Increase in insulin-induced IRbeta phosphorylation in HepG2 cells after 5 mins at 20 nM
Summary of the method: (§2)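 Time course in subconfluent HepG2 cells. Preincubation with 20 nM prodrug for various periods (5, 20, 60 min), then 5 min with or without 100 nM insulin. Lysates resolved by SDS-PAGE, transferred to nitrocellulose and probed for phospho-IRβ and phospho-ERK1/2. Result expressed as increase in insulin-induced phosphorylation.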

[6] = target: Insulin receptor (Homo sapiens) (UniProt P06213); assay: Increase in insulin-induced IRbeta phosphorylation in HepG2 cells after 20 mins at 20 nM; summary of the method: as §2
[7] = target: Insulin receptor (Homo sapiens) (UniProt P06213); assay: Increase in insulin-induced IRbeta phosphorylation in HepG2 cells after 60 mins at 20 nM; summary of the method: as §2
[8] = target: Insulin receptor (Homo sapiens) (UniProt P06213); assay: Increase in insulin-induced ERK phosphorylation in HepG2 cells after 20 mins at 20 nM
[9] = target: Insulin receptor (Homo sapiens) (UniProt P06213); assay: Increase in insulin-induced ERK phosphorylation in HepG2 cells after 60 mins at 20 nM; summary of the method: as §2
[10] = target: Insulin receptor (Homo sapiens) (UniProt P06213); assay: Increase in insulin-induced IRbeta phosphorylation in HepG2 cells after 2 hrs at 20 nM

Sequence of Insulin receptor (Homo sapiens) (P06213 28-758 limits assumed): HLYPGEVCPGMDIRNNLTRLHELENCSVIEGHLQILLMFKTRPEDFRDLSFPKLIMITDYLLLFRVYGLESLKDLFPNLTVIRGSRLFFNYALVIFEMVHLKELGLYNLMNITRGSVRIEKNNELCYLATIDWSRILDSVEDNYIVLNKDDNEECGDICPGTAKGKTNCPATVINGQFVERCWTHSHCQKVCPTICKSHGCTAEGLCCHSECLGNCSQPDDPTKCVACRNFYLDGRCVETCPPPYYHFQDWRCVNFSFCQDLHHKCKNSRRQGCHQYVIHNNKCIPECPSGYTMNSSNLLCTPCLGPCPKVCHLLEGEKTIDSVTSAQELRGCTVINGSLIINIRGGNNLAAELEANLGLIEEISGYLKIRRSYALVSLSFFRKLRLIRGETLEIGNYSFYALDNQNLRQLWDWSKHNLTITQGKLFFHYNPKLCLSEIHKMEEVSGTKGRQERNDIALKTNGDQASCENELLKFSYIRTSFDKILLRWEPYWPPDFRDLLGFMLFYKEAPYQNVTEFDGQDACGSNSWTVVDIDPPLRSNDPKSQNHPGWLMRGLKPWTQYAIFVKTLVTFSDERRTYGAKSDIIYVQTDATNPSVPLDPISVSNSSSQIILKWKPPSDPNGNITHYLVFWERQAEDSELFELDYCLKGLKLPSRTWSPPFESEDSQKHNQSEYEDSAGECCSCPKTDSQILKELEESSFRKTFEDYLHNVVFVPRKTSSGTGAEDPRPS
Sequence of Insulin receptor (Homo sapiens) (P06213 763-1382 limits assumed): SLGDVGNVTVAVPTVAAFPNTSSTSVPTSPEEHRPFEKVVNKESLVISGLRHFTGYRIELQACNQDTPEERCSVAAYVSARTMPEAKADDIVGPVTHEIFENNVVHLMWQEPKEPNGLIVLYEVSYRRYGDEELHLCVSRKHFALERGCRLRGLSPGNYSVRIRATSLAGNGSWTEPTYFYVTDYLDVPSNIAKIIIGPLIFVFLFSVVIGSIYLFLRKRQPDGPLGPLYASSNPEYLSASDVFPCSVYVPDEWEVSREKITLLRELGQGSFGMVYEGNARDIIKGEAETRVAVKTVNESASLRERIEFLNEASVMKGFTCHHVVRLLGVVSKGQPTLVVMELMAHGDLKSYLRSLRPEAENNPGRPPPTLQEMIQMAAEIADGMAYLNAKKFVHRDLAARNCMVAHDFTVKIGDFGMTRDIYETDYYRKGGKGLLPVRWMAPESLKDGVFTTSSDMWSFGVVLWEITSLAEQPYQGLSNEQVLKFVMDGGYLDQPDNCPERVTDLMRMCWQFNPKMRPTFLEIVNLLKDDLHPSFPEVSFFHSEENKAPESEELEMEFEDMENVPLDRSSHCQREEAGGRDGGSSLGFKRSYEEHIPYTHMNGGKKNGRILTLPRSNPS

In the case of CN(CCCCCl)P(=O)(OCc1ccc([N+](=O)[O-])o1)C(F)(F)c1ccc(CC(=O)N[C@@H](CC(=O)O)C(=O)N[C@@H](Cc2ccc(C(F)(F)P(=O)(OCc3ccc([N+](=O)[O-])o3)N(C)CCCCCl)cc2)C(N)=O)cc1 (stereo not given in full), the Activity [1] is reported as 1.9, the Activity [2] is reported as 1.3 and the Activity [3] is reported as 2.1. It also gave an Activity [4] of 1.6, an Activity [5] of 35% and an Activity [6] of 1.7. The Activity [7] was 2, the Activity [8] was 25% and the Activity [9] was 50%. It also gave an Activity [10] of 2.1.

From ChEMBL document CHEMBL1141375, “Synthesis and cell-based activity of a potent and selective protein tyrosine phosphatase 1B inhibitor prodrug” (J Med Chem, 2007)
